Data as given in ChEMBL document CHEMBL3407371, “Elimination of a cholecystokinin receptor agonist 'trigger' in an effort to develop positive allosteric modulators without intrinsic agonist activity” (Bioorg Med Chem Lett, 2015).
pEC50, pIC50: −log10 of the molar value. Calls of active or inactive are those of the source. The rule behind the calls is not given here.

Legend:
[1] = molecular target: T1, Cholecystokinin receptor type A (Homo sapiens, UniProt P32238); type: cell-based, CHO
T1 sequence (P32238 whole entry): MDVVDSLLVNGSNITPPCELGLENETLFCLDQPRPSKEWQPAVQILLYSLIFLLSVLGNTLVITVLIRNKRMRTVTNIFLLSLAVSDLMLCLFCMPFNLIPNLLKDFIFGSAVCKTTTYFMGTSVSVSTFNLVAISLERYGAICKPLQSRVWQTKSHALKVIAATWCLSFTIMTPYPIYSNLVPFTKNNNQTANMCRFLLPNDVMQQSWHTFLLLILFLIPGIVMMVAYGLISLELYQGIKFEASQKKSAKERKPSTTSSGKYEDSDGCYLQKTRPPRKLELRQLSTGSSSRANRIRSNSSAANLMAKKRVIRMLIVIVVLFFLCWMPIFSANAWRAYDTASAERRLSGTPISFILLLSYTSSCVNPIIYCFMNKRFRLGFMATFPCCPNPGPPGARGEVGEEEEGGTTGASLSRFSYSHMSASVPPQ

[2] = molecular target: T2, Gastrin/cholecystokinin type B receptor (Homo sapiens, UniProt P32239); type: cell-based, CHO
T2 sequence (P32239 whole entry): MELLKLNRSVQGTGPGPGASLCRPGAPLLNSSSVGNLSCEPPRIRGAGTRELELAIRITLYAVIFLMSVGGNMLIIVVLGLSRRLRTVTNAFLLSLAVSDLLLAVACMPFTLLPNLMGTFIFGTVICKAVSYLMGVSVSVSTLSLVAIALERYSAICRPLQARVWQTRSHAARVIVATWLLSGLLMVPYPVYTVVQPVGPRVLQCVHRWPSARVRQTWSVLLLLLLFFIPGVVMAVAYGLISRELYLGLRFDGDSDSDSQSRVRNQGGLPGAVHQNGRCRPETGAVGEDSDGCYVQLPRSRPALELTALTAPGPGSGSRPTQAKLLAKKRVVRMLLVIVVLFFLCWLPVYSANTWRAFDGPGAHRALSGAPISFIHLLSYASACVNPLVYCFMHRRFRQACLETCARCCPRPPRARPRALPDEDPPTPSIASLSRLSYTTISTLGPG

[3] = molecular target: T1, Cholecystokinin receptor type A; type: cell-based, CHO; remark: listed apart in the source
[4] = molecular target: T2, Gastrin/cholecystokinin type B receptor; type: cell-based, CHO; remark: listed apart in the source
[5] = molecular target: T1, Cholecystokinin receptor type A; experiment: Activity at CCK1R (unknown origin) expressed in CHO cells assessed as stimulation of intracellular calcium responses; type: functional, cell-based
Outline: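 Intact CHO cell lines stably expressing CCK1R or CCK2R; intracellular calcium measured after adding compound alone. Peak responses and EC50 values taken from concentration-response curves. Duplicate determinations, at least three independent experiments, means ± S.E.M.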

[6] = molecular target: T3, Gastrin/cholecystokinin type B receptor (Homo sapiens) (UniProt P32239); experiment: Activity at CCK2R (unknown origin) expressed in CHO cells assessed as stimulation of intracellular calcium responses; type: functional, cell-based
T3 sequence (whole entry): T2 sequence (P32239 whole entry)
Outline: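 Intact CHO cell lines stably expressing CCK1R or CCK2R; intracellular calcium measured after adding compound alone. […] Peak responses and EC50 values taken from concentration-response curves. Duplicate determinations, at least three independent experiments, means ± S.E.M.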

[7] = molecular target: T1, Cholecystokinin receptor type A; type: functional, cell-based; conditions: cho
[8] = molecular target: T4, Cholecystokinin receptor type A (Homo sapiens, UniProt P32238, N98T); type: cell-based, CHO
[9] = molecular target: T5, Cholecystokinin receptor type A (Homo sapiens, UniProt P32238); type: cell-based; conditions: cho
[10] = molecular target: T6, Cholecystokinin receptor type A (Homo sapiens) (UniProt P32238); conditions: CHO, 1 uM
T6 sequence (whole entry): T1 sequence (P32238 whole entry)

[11] = molecular target: T2, Gastrin/cholecystokinin type B receptor; type: cell-based, CHO; remark: listed apart in the source
[12] = molecular target: T7, Cholecystokinin receptor type A (Homo sapiens, UniProt P32238, T117V/T118S); type: cell-based, CHO
[13] = molecular target: T5, Cholecystokinin receptor type A; type: cell-based; conditions: cho; remark: listed apart in the source
[14] = molecular target: T8, Cholecystokinin receptor type A (Homo sapiens, UniProt P32238, L356H); type: cell-based, CHO
[15] = molecular target: T4, Cholecystokinin receptor type A; type: cell-based, CHO; remark: listed apart in the source
[16] = molecular target: T7, Cholecystokinin receptor type A; type: cell-based, CHO; remark: listed apart in the source
[17] = molecular target: T5, Cholecystokinin receptor type A; type: cell-based; conditions: cho; remark: listed apart in the source
[18] = molecular target: T8, Cholecystokinin receptor type A; type: cell-based, CHO; remark: listed apart in the source

T4 sequence (P32238 whole entry N98T): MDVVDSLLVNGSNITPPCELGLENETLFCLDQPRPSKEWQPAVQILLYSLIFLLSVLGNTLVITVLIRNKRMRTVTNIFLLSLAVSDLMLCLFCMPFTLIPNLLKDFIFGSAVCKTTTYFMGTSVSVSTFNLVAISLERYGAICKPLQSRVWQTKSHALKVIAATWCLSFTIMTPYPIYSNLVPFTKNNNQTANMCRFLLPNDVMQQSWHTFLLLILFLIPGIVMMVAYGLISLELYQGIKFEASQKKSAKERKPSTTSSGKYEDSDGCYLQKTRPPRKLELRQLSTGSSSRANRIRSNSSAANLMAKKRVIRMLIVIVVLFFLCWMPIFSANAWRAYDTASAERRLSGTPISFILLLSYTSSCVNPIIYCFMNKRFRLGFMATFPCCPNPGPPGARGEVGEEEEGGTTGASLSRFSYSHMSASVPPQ
T7 sequence (P32238 whole entry T117V/T118S): as the sequence (P32238 whole entry N98T) above, with T98N, T117V, T118S counted along it
T8 sequence (P32238 whole entry L356H): as the sequence (P32238 whole entry N98T) above, with T98N, L356H counted along it

CC(C)N(C(=O)CN1C(=O)[C@H](NC(=O)Nc2cccc(C(=O)O)c2)C(=O)N(c2ccccc2)c2ccccc21)c1ccccc1
pIC50 [1]: 6.98 | pIC50 [2]: 8.25 | pIC50 [3]: 6.89 | pIC50 [4]: 8.57 | pEC50 [5]: 9.10 | Activity [6]: inactive | EC50 [7]: Not Active

O=C(CN1C(=O)C(NC(=O)Nc2ccccc2)C(=O)N(c2ccccc2)c2ccccc21)Nc1ccccc1 (stereo not given)
Activity [6]: inactive | IC50 ([8]; cho): Not Active | IC50 [9]: Not Active | inhibition [10]: inactive

COc1ccc(N(C)C(=O)CN2C(=O)C(NC(=O)Nc3ccccc3)C(=O)N(c3ccccc3)c3ccccc32)cc1 (stereo not given)
pIC50 [2]: 7.31 | pIC50 [11]: 7.69 | pEC50 [5]: 7.05 | Activity [6]: inactive | pIC50 ([8]; read-out: IC50): 6.06 | pIC50 [12]: 7.30 | pIC50 [13]: < 6.00 | pIC50 [14]: 6.63 | pIC50 [15]: 7.39 | pIC50 [16]: 6.48 | pIC50 [17]: 6.82 | pIC50 [18]: 6.81 | IC50 [9]: Not Active | inhibition [10]: inactive
